Reference: ChEMBL document CHEMBL3352049, “Taxanes with high potency inducing tubulin assembly overcome tumoural cell resistances” (Bioorg Med Chem, 2014)
Active and inactive are the calls of the source. The rule behind the calls is not given here.

Key:
[1] = tested on: A2780; assay: Cell cycle arrest at G2/M phase in human A2780 cells at 30 nM after 20 hrs by flow cytometry; format: functional, cell-based
[2] = tested on: microtubule (Bos taurus); assay: Binding affinity to microtubule (Bos taurus) after 30 mins at 32 degC by flutax-2 displacement method
[3] = tested on: A2780; assay: Cell cycle arrest at G2/M phase in human A2780 cells at 60 nM after 20 hrs by flow cytometry; format: functional, cell-based
[4] = tested on: 1A9; assay: Cytotoxicity against human 1A9 cells by MTT assay; format: functional, cell-based
Procedure, shortened: (§1)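 MTT assay run as a modified version of an earlier method. IC50 in nM is the mean ± SEM of three independent assays. Relative resistance is the IC50 in the resistant line (1A9 tubulin mutants, or βIII-transfected HeLa) divided by the IC50 in the parental line (1A9 or HeLa).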

[5] = Cytotoxicity against human MCF7/R cells by MTT assay; format: functional, cell-based; details: MCF7R
[6] = tested on: microtubule (Bos taurus); assay: Binding affinity to microtubule (Bos taurus) by STD NMR spectroscopy
[7] = tested on: A549; assay: Cell cycle arrest at G2/M phase in human A549 cells at 30 nM after 20 hrs by flow cytometry; format: functional, cell-based
[8] = tested on: microtubule (Bos taurus); assay: Binding affinity to microtubule (Bos taurus) after 30 mins at 42 degC by flutax-2 displacement method
[9] = tested on: HeLa; assay: Resistance ratio of IC50 for human HeLa cells transfected with wild-type tubulin beta3 to IC50 for human HeLa cells; format: functional
Procedure, shortened: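 Relative resistance is the IC50 in HeLa cells transfected with wild-type βIII-tubulin divided by the IC50 in parental HeLa cells. Each IC50 (nM) is the mean ± SEM of three independent assays.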

[10] = tested on: HeLa; assay: Cytotoxicity against human HeLa cells transfected with wild-type tubulin beta3 by MTT assay; format: functional, cell-based; procedure, shortened: as §1
[11] = Resistance ratio of IC50 for human A2780AD cells to IC50 for human A2780 cells; format: functional, A2780 ADR
[12] = tested on: 1A9; assay: Resistance ratio of IC50 for human 1A9PTX10 cells to IC50 for human 1A9 cells; format: functional
Procedure, shortened: (§2)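 Relative resistance is the IC50 in the 1A9 tubulin-mutant line divided by the IC50 in parental 1A9 ovarian carcinoma cells. Each IC50 (nM) is the mean ± SEM of three independent assays.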

[13] = tested on: HeLa; assay: Cytotoxicity against human HeLa cells by MTT assay; format: functional, cell-based; procedure, shortened: as §1
[14] = Cytotoxicity against human 1A9PTX22 cells by MTT assay; format: functional, cell-based; details: 1A9/ptx-22; procedure, shortened: as §1
[15] = tested on: A549; assay: Cell cycle arrest at G2/M phase in human A549 cells at 60 nM after 20 hrs by flow cytometry; format: functional, cell-based
[16] = Cytotoxicity against human 1A9/A8 cells by MTT assay; format: functional, cell-based; procedure, shortened: as §1
[17] = tested on: A549; assay: Effect on microtubule cytoskeleton in human A549 cells assessed as induction of micronuleated cells with short microtubules in cytoplasm at 60 to 120 nM after 24 hrs by immunofluorescence assay; format: cell-based
Procedure, shortened: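 A549 cells were grown overnight on coverslips, then given DMSO vehicle or ligand (60 or 120 nM) for 24 h. Cells were permeabilized with Triton X-100 and fixed in 3.7% formaldehyde. Microtubules were stained with DM1A α-tubulin antibody and DNA with Hoechst 33342. Preparations were viewed by epifluorescence microscopy.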

[18] = Cytotoxicity against human A2780AD cells by MTT assay; format: functional, cell-based; details: A2780 ADR
[19] = tested on: 1A9; assay: Resistance ratio of IC50 for human 1A9PTX22 cells to IC50 for human 1A9 cells; format: functional; procedure, shortened: as §2
[20] = tested on: 1A9; assay: Resistance ratio of IC50 for human 1A9/A8 cells to IC50 for human 1A9 cells; format: functional
[21] = tested on: microtubule (Bos taurus); assay: Binding affinity to microtubule (Bos taurus) after 30 mins at 26 degC by flutax-2 displacement method
[22] = tested on: microtubule (Bos taurus); assay: Binding affinity to microtubule (Bos taurus) after 30 mins at 37 degC by flutax-2 displacement method
[23] = tested on: microtubule (Bos taurus); assay: Binding affinity to microtubule (Bos taurus) after 30 mins at 40 degC by flutax-2 displacement method
[24] = Cytotoxicity against human 1A9PTX10 cells by MTT assay; format: functional, cell-based; details: 1A9/ptx-10; procedure, shortened: as §1
[25] = tested on: A2780; assay: Cytotoxicity against human A2780 cells by MTT assay; format: functional, cell-based
[26] = tested on: microtubule (Bos taurus); assay: Binding affinity to microtubule (Bos taurus) after 30 mins at 35 degC by flutax-2 displacement method
[27] = target: Tubulin (Bos taurus) (UniProt Q6B856+Q862L2+Q862F3); assay: Induction of calf brain tubulin polymerization assessed as tubulin concentration required to form microtubules by electron microscopy
Procedure, shortened: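 Critical tubulin concentration found by centrifugation and quantification of the polymer formed. Polymers adsorbed onto formvar/carbon-coated copper grids, stained with 1% uranyl acetate, and viewed by electron microscopy at 100 kV.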

[28] = tested on: microtubule (Bos taurus); assay: Binding affinity to microtubule (Bos taurus) after 30 mins at 27 degC by flutax-2 displacement method
[29] = Cell cycle arrest at G2/M phase in human A2780AD cells at 30 nM after 20 hrs by flow cytometry; format: functional, cell-based; details: A2780 ADR
[30] = Cell cycle arrest at G2/M phase in human A2780AD cells at 60 nM after 20 hrs by flow cytometry; format: functional, cell-based; details: A2780 ADR
[31] = tested on: microtubule (Bos taurus); assay: Binding affinity to microtubule (Bos taurus) by TR-NOESY spectroscopy
[32] = tested on: microtubule (Bos taurus); assay: Binding affinity to microtubule (Bos taurus) after 30 mins at 30 degC by flutax-2 displacement method

CC(=O)O[C@@]12CO[C@@H]1C[C@H](O)[C@@]1(C)C(=O)[C@H](OC(=O)N(C)C)C3=C(C)[C@@H](OC(=O)[C@H](O)[C@H](C=C(F)F)NC(=O)OC(C)(C)C)C[C@@](O)([C@@H](OC(=O)c4ccccc4)[C@H]21)C3(C)C
Activity [1]: Active | Kb [2]: 13 ×10⁷ /M | Activity [3]: Active | IC50 [4]: 3.2 nM | IC50 [5]: 4.3 nM | Activity [6]: Active | Activity [7]: Active | Kb [8]: 8 ×10⁷ /M | Ratio IC50 [9]: 1.4 | IC50 [10]: 3.5 nM | Ratio IC50 [11]: 4.3 | Ratio IC50 [12]: 1.6 | IC50 [13]: 2.5 nM | IC50 [14]: 7 nM | Activity [15]: Active | IC50 [16]: 4 nM | Activity [17]: Active | IC50 [18]: 15.1 nM | Ratio IC50 [19]: 2.2 | Ratio IC50 [20]: 1.2 | Kb [21]: 15 ×10⁷ /M | Kb [22]: 10 ×10⁷ /M | Kb [23]: 10 ×10⁷ /M | IC50 [24]: 5.25 nM | IC50 [25]: 3.5 nM | Kb [26]: 10 ×10⁷ /M | Activity [27]: 0.3 µM | Kb [28]: 14 ×10⁷ /M | Activity [29]: Active | Activity [30]: Active | Activity [31]: Active | Kb [32]: 13 ×10⁷ /M
